Sampled rows, rich in hits. Any-hit rate of the full collection: about 3.7%.
proCasp7 act = counter-screen: procaspase-7 (human) activation | P55210 | recombinant procaspase-7, Ac-DEVD-pNA absorbance 405 nm; D23A/D198A/D206A triple mutant, cannot self-cleave; scale: DMSO 0, 5 µM enzyme 100 | activation, % at 8.5 µM | hit rate 0.093% among 330,000;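 active = percent activation above the screen-wide mean plus 3 SD, cut at about 25% in these data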
Target sequence (P55210 whole entry D23A/D198A/D206A): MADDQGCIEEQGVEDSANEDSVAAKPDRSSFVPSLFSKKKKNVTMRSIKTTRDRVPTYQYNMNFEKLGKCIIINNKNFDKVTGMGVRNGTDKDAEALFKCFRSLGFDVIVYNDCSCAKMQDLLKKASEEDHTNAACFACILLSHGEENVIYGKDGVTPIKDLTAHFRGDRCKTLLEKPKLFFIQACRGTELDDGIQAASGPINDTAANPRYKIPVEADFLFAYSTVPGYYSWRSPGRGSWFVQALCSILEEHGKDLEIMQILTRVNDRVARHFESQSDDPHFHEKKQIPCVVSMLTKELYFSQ
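System: Procaspase-7 triple mutant (PC-7 D3A); measure: % activation from two-timepoint absorbance difference, scaled to controls; times: 1 h compound preincubation, 2 h substrate cleavage, 25 °C; also added: Ac-DEVD-pNA substrate, 400 µM as added; measured by: Epi-absorbance of released pNA at 405 nm, two timepoints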
aDG glyco up = increases alpha dystroglycan glycosylation | Pro5-aDG cells, alpha-DG glycosylation AlphaScreen (IIH6); 0% Pro5, 100% B10-LARGE cell signal | activation, % at 10 µM | hit rate 0.22% among 360,000;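 active = activation of at least 8% versus controls, or a plate z-score of at least 8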;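 also: Pro5 are CHO cells carrying HIG-tagged alpha-DG that lacks glycosylation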
proCasp3 act = activates human procaspase-3 | hit rate 0.11% among 330,000 | activation, % at 8.5 µM | P42574 | recombinant procaspase-3 D3A, Ac-DEVD-pNA absorbance 405 nm | AID 463141;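 active = activation above the mean of all tested compounds plus 3 SD, cut at about 21% in these data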;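 also: 0% = DMSO alone and 100% = DMSO wells spiked with extra 5 µM PC-3 D3A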
Target sequence (P42574 whole entry D9A/D28A/D175A): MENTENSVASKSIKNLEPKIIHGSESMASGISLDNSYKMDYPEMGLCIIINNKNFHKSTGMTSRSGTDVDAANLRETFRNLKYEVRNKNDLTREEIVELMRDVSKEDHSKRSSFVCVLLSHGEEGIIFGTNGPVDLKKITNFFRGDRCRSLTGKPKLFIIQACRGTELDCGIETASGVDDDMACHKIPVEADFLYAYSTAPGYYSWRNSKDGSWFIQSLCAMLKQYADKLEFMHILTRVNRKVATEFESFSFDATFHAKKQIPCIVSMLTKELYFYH
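Assay system – Procaspase-3 D3A mutant · Benchmarks – DMSO low control, extra-enzyme high control · Technique – 405 nm absorbance of p-nitroaniline, reads at 0 and 120 min · Doses – 8.5 µM nominal · Measure – % activation between DMSO and enzyme-spiked controls · Also added – Ac-DEVD-pNA chromogenic peptide substrate · Schedule – 1 h compound preincubation, 2 h substrate hydrolysis at 25 °C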
NR3A LBD binder = modulators (binders) of human NR3A ligand-binding domain; hit rate 2.5% among 340,000; Tm shift relative to glycine control, % at 25 µM; AID 1259313; NR3A LBD differential scanning fluorimetry, Tm shift; 0% = protein alone, 100% = glycine-bound protein;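 active = melting temperature shift of at least 10% of the positive control shift, at one fixed dose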
MPTP block = blocks calcium-induced mitochondrial swelling; hit rate 1.4% among 360,000; isolated mouse mitochondria, Ca2+ swelling absorbance, 30 min; inhibition, % at 10 µM;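 active = inhibition of 50% or more, scaled per plate between neutral and stimulator controls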;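 also: 0% = DMSO wells given calcium and 100% = 1 mM EGTA wells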
Numbers without * were called inactive; x = no result given.

SMILES | proCasp7 act | aDG glyco up | proCasp3 act | NR3A LBD binder | MPTP block
COC(=O)/C=C1/SC(=NC(=O)c2ccccc2)NC1=O | -23 | 0 | -5 | -8 | -1
CCOC(=O)c1sc2ncnc(N3CCN(C)CC3)c2c1C | -9 | 2 | 2 | -2 | -4
CCOC(=O)C1(Cc2ccccc2)CCN(Cc2ccc3cc(NC(C)=O)ccc3n2)CC1 | 3 | 1 | -5 | -2 | -1
NS(=O)(=O)c1ccc(Nc2nc(-c3ccc(O)cc3)cs2)cc1 | 4 | 0 | -6 | 3 | -2
COc1cc(C(=O)NCc2nc(C)cs2)ccc1OC1CCN(C(C)=O)CC1 | 4 | 0 | 7 | 12* | -1
COc1ccc(CC(=O)NNC(=O)COc2ccc(F)cc2)cc1S(=O)(=O)N1CCOCC1 | 0 | 0 | 3 | -4 | -1
CC1(C(=O)Nc2cccc(C(F)(F)F)c2)Cc2c(-c3ccc4c(c3)OCO4)ccnc2O1 (stereo unspecified) | x | 0 | x | x | 0
CC(=O)Nc1cc(Cl)c(N=Cc2ccc(O)cc2O)cc1Cl | 4 | 0 | 2 | 1 | 0
O=C1CC(SC(=Nc2ccccc2)Nc2ccccc2)C(=O)N1c1cccc(Cl)c1 (stereo unspecified) | 7 | 0 | -1 | 10* | -2
CN(Cc1ccccc1)C(=O)c1ccc(NC(=O)Cc2ccc(NC(=O)C3CCCN(C(=O)C4CCCC4)C3)cc2)cc1 (stereo unspecified) | x | 0 | x | 0 | 3
COc1cc(/C=N/NC(=O)c2cc(-c3cccc(OC(C)C)c3)nc3ccccc23)ccc1O | 8 | 0 | -7 | 11* | 4
Cc1nnc(NC(=O)C(C)Sc2nnc(-c3ccco3)n2C)s1 (stereo unspecified) | 2 | 0 | -5 | -1 | 0
CCOc1ccc(CCNC(=O)CN(C)S(=O)(=O)c2cccs2)cc1OCC | 3 | 0 | -4 | 1 | -2
CCOC(=O)c1c(-c2ccccc2)csc1NC(=O)/C(C#N)=C/c1ccc(O)c(OC)c1 | -24 | 0 | -27 | 27* | 12
Cc1cc(NC(=O)c2ccccc2Cl)ccc1NC(=O)c1ccccc1Cl | 0 | 0 | 3 | -1 | 4
C#CCn1c(=NC(=O)c2ccc(S(=O)(=O)N3CCc4ccccc4C3)cc2)sc2cc(S(N)(=O)=O)ccc21 | 5 | 0 | 6 | -4 | 1
CCN(Cc1nc2ccccc2c(=O)[nH]1)C(=O)COc1ccccc1Cc1ccccc1 | x | 0 | x | 11* | -3
O=S1(=O)CC(N2CCC(Cc3ccccc3)CC2)CN1C1CCCC1 (stereo unspecified) | x | 0 | x | x | 0
CC(C)(C)OC(=O)N1CCC[C@H]1c1nnc(SCC(=O)Nc2ccc(Br)cc2)o1 | -2 | 0 | 1 | 29* | 1
CC(C)C(Cl)=NOC(=O)Nc1ccc(S(N)(=O)=O)cc1 | x | 0 | x | 0 | 0
O=C(Nc1nccs1)C1CCN(S(=O)(=O)c2ccc3c(c2)OCCCO3)CC1 | 4 | 0 | -1 | 14* | -1
O=C(Cc1ccccc1)Nc1ccc(NC(=O)c2ccc(Br)cc2)cc1 | 9 | 0 | 3 | 2 | 0
O=C(c1ccc(NS(=O)(=O)c2cccs2)cc1)N1CCOCC1 | 11 | 0 | -1 | 11* | 0
C/C(N)=C(/C#N)C(=O)COC(=O)c1cc(-c2ccc(Br)cc2)nc2ccccc12 | 7 | 0 | -1 | 18* | 0
CC(C)(C)c1cc(C(=O)N/N=C/c2ccncc2)n[nH]1 | 13 | 0 | 0 | 468* | -1
SMILES | proCasp7 act | aDG glyco up | proCasp3 act | NR3A LBD binder | MPTP block
CSCCC(NC(=O)c1ccc(C)o1)C(=O)O (stereo unspecified) | 8 | 0 | 5 | 15* | -3
COc1ccncc1-c1csc(C(O)c2ccccc2)n1 (stereo unspecified) | x | 0 | x | x | 0
O=C(NNS(=O)(=O)c1ccc(Br)cc1)NC1CCCCC1 | 9 | 0 | 2 | 13* | -1
Cc1ccc(O)c(NC(=O)CSc2n[nH]c(-c3ccccc3)n2)c1 | 6 | 1 | 3 | 34* | 2
COc1cc(/C=C2/SC(=Nc3ccc(O)cc3)NC2=O)cc(OC)c1O | -7 | 0 | -17 | 11* | 0
CCCOC(=O)c1ccc(Oc2cn[nH]c2-c2ccc(OCC)cc2O)cc1 | -5 | 3 | -6 | 16* | 2
Cc1ccc(OCc2cc(C(=O)N3CC4C[C@@H]5CC3C[C@H](C4)C5)no2)cc1C | 4 | 0 | -2 | 6 | 3
N#Cc1ccc(OCc2noc(-c3ccsc3)n2)cc1 | 7 | 0 | -1 | -1 | 2
CCOC(=O)c1nn(-c2ccc(F)cc2)c2c1CC/C2=C/c1ccccc1 | 17 | 0 | 4 | 0 | 0
COc1cccc(NC(=O)C2CCN(S(=O)(=O)c3ccc4c(c3)N(C(C)=O)CCO4)CC2)c1 | 13 | 0 | 3 | 18* | -2
CCCCN1CC(=O)N2[C@H]3c4ccc(OC)cc4OC[C@@H]3[C@H](C(=O)OCC)[C@]2(C)C1=O | 5 | 0 | 4 | 0 | -2
Cc1[nH]c2ccccc2c1/C=N/NC(=O)c1ccc(N)cc1 | -4 | 0 | -2 | 11* | 1
COCCNC(=O)CN(c1ccc(OC)c(OC)c1)S(=O)(=O)c1ccc(C)cc1 | 9 | 0 | 7 | 14* | -3
CCOCCCNC(=O)C1(O)c2cc(Br)ccc2NC(=O)N1c1ccc(OCC)cc1 (stereo unspecified) | 0 | 0 | 8 | 12* | 0
O=C(N/C(=C/c1cccc([N+](=O)[O-])c1)C(=O)N1CCCCCC1)c1cccs1 | 1 | 0 | -4 | 15* | -1
Cc1cc(F)ccc1C(O)c1ncc(-c2ccccc2Cl)[nH]1 (stereo unspecified) | x | 0 | x | x | 2
COc1ccc(/C=C2\Cc3ccccc3C2=O)cc1OC | x | 0 | x | 13* | 0
O=c1[nH]c2ccc(Br)cc2o1 | x | 0 | x | 11* | -1
Cc1cc(C)nc(NS(=O)(=O)c2ccc(NC(=O)Nc3ccccc3)cc2)n1 | 0 | 0 | -3 | 19* | 1
O=C(O)c1ccc(NS(=O)(=O)c2ccc(C(=O)Nc3ccccc3)cc2)cc1 | 4 | 0 | 7 | 17* | 0
Cn1c(CC(=O)NNC(=O)c2cccnc2)nc2ccccc21 | 15 | 0 | 2 | -2 | -1
CSc1ccccc1NC(=O)CO/N=C(\C)c1cc2ccccc2o1 | 6 | 1 | 8 | 11* | 1
Cc1cccc(NC(=O)NCCCCc2ccccc2)c1 | 2 | 0 | 8 | -11 | 14
O=C(Nc1cccc(-n2cnnn2)c1)c1ccoc1COc1ccc(Cl)cc1 | 1 | 0 | -1 | 21* | 3
C[C@@H]1CN([C@@H](C)CO)S(=O)(=O)c2ccc(/C=C/c3ccccc3)cc2O[C@@H]1CN(C)Cc1ccc(C(=O)O)cc1 | x | 1 | x | x | -1
CCOc1ccc(C2C=C(c3ccccc3)Nc3nnnn32)cc1 (stereo unspecified) | 13 | 1 | -4 | 2 | 4
CC1CCN(S(=O)(=O)c2ccc(C(=O)OC(C)C(=O)N(C)C3CCCCC3)cc2)CC1 (stereo unspecified) | 0 | 0 | 3 | 15* | -1
O=C(CN1CCCC1c1cccs1)N1CCN(S(=O)(=O)c2cccc(F)c2)CC1 (stereo unspecified) | -12 | 0 | 1 | -1 | 0

Bioassay records as filed in PubChem.
